According to ChEMBL document CHEMBL3351675, “Novel benzenesulfonylureas containing thiophenylpyrazoline moiety as potential antidiabetic and anticancer agents” (Bioorg Med Chem Lett, 2014):
Calls of active or inactive are those of the source. No cut-off for these calls is given here.

How the values were obtained:
[1] = Anticancer activity against human HOP92 cells assessed as cell growth level at 10 uM after 48 hrs by sulforhodamine B assay; type: functional, HOP-92
SW-620 = assay: Anticancer activity against human SW620 cells assessed as cell growth level at 10 uM after 48 hrs by sulforhodamine B assay; type: functional
[2] = Anticancer activity against human SF295 cells assessed as cell growth level at 10 uM after 48 hrs by sulforhodamine B assay; type: functional, SF-295
A549 = assay: Anticancer activity against human A549/ATCC cells assessed as cell growth level at 10 uM after 48 hrs by sulforhodamine B assay; type: functional
CAKI-1 = assay: Anticancer activity against human CAKI-1 cells assessed as cell growth level at 10 uM after 48 hrs by sulforhodamine B assay; type: functional
[3] = Anticancer activity against human UO31 cells assessed as cell growth level at 10 uM after 48 hrs by sulforhodamine B assay; type: functional, UO-31
[4] = target: Peroxisome proliferator-activated receptor gamma (Mus musculus) (UniProt P37238); assay: Transactivation of PPARgamma (mouse) expressed in 3T3-L1 cells incubated for 24 hrs by luciferase reporter gene assay relative to rosiglitazone
KM12 = assay: Anticancer activity against human KM12 cells assessed as cell growth level at 10 uM after 48 hrs by sulforhodamine B assay; type: functional
[5] = Anticancer activity against human OVCAR3 cells assessed as cell growth level at 10 uM after 48 hrs by sulforhodamine B assay; type: functional, OVCAR-3
[6] = Anticancer activity against human SF539 cells assessed as cell growth level at 10 uM after 48 hrs by sulforhodamine B assay; type: functional, SF-539
TK-10 = assay: Anticancer activity against human TK10 cells assessed as cell growth level at 10 uM after 48 hrs by sulforhodamine B assay; type: functional
NCI-H322M = assay: Anticancer activity against human NCI-H322M cells assessed as cell growth level at 10 uM after 48 hrs by sulforhodamine B assay; type: functional
Rattus norvegicus = assay: Antidiabetic activity in overnight fasted Wistar rat assessed as reduction in plasma glucose level at 30 mg/kg, po by oral glucose tolerance test; type: functional, organism-based; design: dose 30 mg/kg
Procedure, shortened: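 Normal Wistar rats were given a glucose load by the oral glucose tolerance method, and plasma glucose rise was followed after oral test dosing. Glibenclamide was the reference drug. Data are mean ± SEM of six observations versus control, analysed by one-way ANOVA with Dunnett test (p < 0.05, p < 0.01).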

M14 = assay: Anticancer activity against human M14 cells assessed as cell growth level at 10 uM after 48 hrs by sulforhodamine B assay; type: functional
MCF7 = assay: Anticancer activity against human MCF7 cells assessed as cell growth level at 10 uM after 48 hrs by sulforhodamine B assay; type: functional
T47D = assay: Anticancer activity against human T47D cells assessed as cell growth level at 10 uM after 48 hrs by sulforhodamine B assay; type: functional
[7] = Anticancer activity against human HCC2998 cells assessed as cell growth level at 10 uM after 48 hrs by sulforhodamine B assay; type: functional, HCC 2998
K562 = assay: Anticancer activity against human K562 cells assessed as cell growth level at 10 uM after 48 hrs by sulforhodamine B assay; type: functional
786-0 = assay: Anticancer activity against human 786-0 cells assessed as cell growth level at 10 uM after 48 hrs by sulforhodamine B assay; type: functional
[8] = Anticancer activity against human LOXIMVI cells assessed as cell growth level at 10 uM after 48 hrs by sulforhodamine B assay; type: functional, LOX IMVI
HT-29 = assay: Anticancer activity against human HT-29 cells assessed as cell growth level at 10 uM after 48 hrs by sulforhodamine B assay; type: functional
SNB-19 = assay: Anticancer activity against human SNB19 cells assessed as cell growth level at 10 uM after 48 hrs by sulforhodamine B assay; type: functional
[9] = Anticancer activity against human Hs 578T cells assessed as cell growth level at 10 uM after 48 hrs by sulforhodamine B assay; type: functional
[10] = Anticancer activity against human NCI-ADR-RES cells assessed as cell growth level at 10 uM after 48 hrs by sulforhodamine B assay; type: functional
[11] = Anticancer activity against human NCI60 cells assessed as cell growth level at 10 uM after 48 hrs by sulforhodamine B assay; type: functional
U-251 = assay: Anticancer activity against human U251 cells assessed as cell growth level at 10 uM after 48 hrs by sulforhodamine B assay; type: functional
[12] = Anticancer activity against human OVCAR8 cells assessed as cell growth level at 10 uM after 48 hrs by sulforhodamine B assay; type: functional, OVCAR-8
ACHN = assay: Anticancer activity against human ACHN cells assessed as cell growth level at 10 uM after 48 hrs by sulforhodamine B assay; type: functional
MDA-MB-231 = assay: Anticancer activity against human MDA-MB-231 cells assessed as cell growth level at 10 uM after 48 hrs by sulforhodamine B assay; type: functional
SK-MEL-28 = assay: Anticancer activity against human SK-MEL-28 cells assessed as cell growth level at 10 uM after 48 hrs by sulforhodamine B assay; type: functional
HL-60(TB) = assay: Anticancer activity against human HL-60(TB) cells assessed as cell growth level at 10 uM after 48 hrs by sulforhodamine B assay; type: functional
SN12C = assay: Anticancer activity against human SN12C cells assessed as cell growth level at 10 uM after 48 hrs by sulforhodamine B assay; type: functional
NCI-H522 = assay: Anticancer activity against human NCI-H522 cells assessed as cell growth level at 10 uM after 48 hrs by sulforhodamine B assay; type: functional
[13] = Anticancer activity against human COLO205 cells assessed as cell growth level at 10 uM after 48 hrs by sulforhodamine B assay; type: functional, COLO 205
HOP-62 = assay: Anticancer activity against human HOP62 cells assessed as cell growth level at 10 uM after 48 hrs by sulforhodamine B assay; type: functional
NCI-H460 = assay: Anticancer activity against human NCI-H460 cells assessed as cell growth level at 10 uM after 48 hrs by sulforhodamine B assay; type: functional
DU-145 = assay: Anticancer activity against human DU145 cells assessed as cell growth level at 10 uM after 48 hrs by sulforhodamine B assay; type: functional
MDA-MB-435 = assay: Anticancer activity against human MDA-MB-435 cells assessed as cell growth level at 10 uM after 48 hrs by sulforhodamine B assay; type: functional
[14] = Anticancer activity against human HCT116 cells assessed as cell growth level at 10 uM after 48 hrs by sulforhodamine B assay; type: functional, HCT-116
NCI-H226 = assay: Anticancer activity against human NCI-H226 cells assessed as cell growth level at 10 uM after 48 hrs by sulforhodamine B assay; type: functional
SK-MEL-5 = assay: Anticancer activity against human SK-MEL-5 cells assessed as cell growth level at 10 uM after 48 hrs by sulforhodamine B assay; type: functional
IGROV-1 = assay: Anticancer activity against human IGROV1 cells assessed as cell growth level at 10 uM after 48 hrs by sulforhodamine B assay; type: functional
[15] = Anticancer activity against human PC3 cells assessed as cell growth level at 10 uM after 48 hrs by sulforhodamine B assay; type: functional, PC-3
[16] = Anticancer activity against human OVCAR5 cells assessed as cell growth level at 10 uM after 48 hrs by sulforhodamine B assay; type: functional, OVCAR-5

Sequence of Peroxisome proliferator-activated receptor gamma (Mus musculus) (P37238 whole entry, looked up): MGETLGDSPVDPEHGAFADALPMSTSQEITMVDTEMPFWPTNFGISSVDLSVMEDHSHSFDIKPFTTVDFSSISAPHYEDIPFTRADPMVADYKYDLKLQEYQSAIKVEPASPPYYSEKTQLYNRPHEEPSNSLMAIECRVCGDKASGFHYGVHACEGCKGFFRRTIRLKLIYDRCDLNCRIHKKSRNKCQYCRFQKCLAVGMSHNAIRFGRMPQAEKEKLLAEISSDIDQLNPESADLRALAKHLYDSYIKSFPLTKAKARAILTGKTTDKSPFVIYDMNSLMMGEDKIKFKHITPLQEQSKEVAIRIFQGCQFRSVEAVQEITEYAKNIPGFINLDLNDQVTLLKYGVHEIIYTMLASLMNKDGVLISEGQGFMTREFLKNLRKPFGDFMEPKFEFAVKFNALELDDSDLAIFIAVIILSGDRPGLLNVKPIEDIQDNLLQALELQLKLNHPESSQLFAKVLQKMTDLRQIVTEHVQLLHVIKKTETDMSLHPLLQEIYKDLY

COc1ccc(NC(=O)NS(=O)(=O)c2ccc(N3N=C(c4cccs4)CC3c3ccc(C)s3)cc2)cc1 (stereo not drawn)
Activity [1]: 87.06% | Activity (SW-620): 107.16% | Activity [2]: 104.7% | Activity (A549): 5.45% | Activity (CAKI-1): 94.74% | Activity [3]: 87.18% | Activity [4]: inactive | Activity (KM12): 98.51% | Activity [5]: 106.38% | Activity [6]: 104.31% | Activity (TK-10): 96.03% | Activity (NCI-H322M): 102.37% | inhibition (Rattus norvegicus): Active | Activity (M14): 52.12% | Activity (MCF7): 99.04% | Activity (T47D): 85.68% | Activity [7]: 111.31% | Activity (K562): 111.39% | Activity (786-0): 100.87% | Activity [8]: 96.81% | Activity (HT-29): 119.52% | Activity (SNB-19): 103.16% | Activity [9]: 97.52% | Activity [10]: 103.44% | Activity [11]: 87.76% | Activity (U-251): 98.07% | Activity [12]: 106.9% | Activity (ACHN): 93.16% | Activity (MDA-MB-231): 113.39% | Activity (SK-MEL-28): 48.3% | Activity (HL-60(TB)): 102.86% | Activity (SN12C): 111.79% | Activity (NCI-H522): 87.33% | Activity [13]: -63.47% | Activity (HOP-62): 81.02% | Activity (NCI-H460): 108.95% | Activity (DU-145): 105.62% | Activity (MDA-MB-435): 52.3% | Activity [14]: 98.77% | Activity (NCI-H226): 110.15% | Activity (SK-MEL-5): 48.27% | Activity (IGROV-1): 108.05% | Activity [15]: 96.33% | Activity [16]: 113.48%

Cc1ccc(NC(=O)NS(=O)(=O)c2ccc(N3N=C(c4cccs4)CC3c3ccc(C)s3)cc2)cc1 (stereo not drawn)
Activity [1]: 84.91% | Activity (SW-620): 106.34% | Activity [2]: 100.07% | Activity (A549): 101.55% | Activity (CAKI-1): 95.78% | Activity [3]: 85.69% | Activity [4]: inactive | Activity (KM12): 97.36% | Activity [5]: 98.17% | Activity [6]: 98.31% | Activity (TK-10): 96.78% | Activity (NCI-H322M): 103.57% | inhibition (Rattus norvegicus): Active | Activity (M14): 58.39% | Activity (MCF7): 97.09% | Activity (T47D): 78.79% | Activity [7]: 108.61% | Activity (K562): 113.81% | Activity (786-0): 103.79% | Activity [8]: 99.74% | Activity (HT-29): 127.85% | Activity (SNB-19): 108.18% | Activity [9]: 96.05% | Activity [10]: 102.87% | Activity [11]: 89.29% | Activity (U-251): 94.12% | Activity [12]: 99.82% | Activity (ACHN): 96.6% | Activity (MDA-MB-231): 116.79% | Activity (SK-MEL-28): 47.8% | Activity (HL-60(TB)): 126.37% | Activity (SN12C): 111.21% | Activity (NCI-H522): 91.51% | Activity [13]: -54.62% | Activity (HOP-62): 76.92% | Activity (NCI-H460): 103.16% | Activity (DU-145): 102.33% | Activity (MDA-MB-435): 61.95% | Activity [14]: 85.12% | Activity (NCI-H226): 110.48% | Activity (SK-MEL-5): 47.78% | Activity (IGROV-1): 107.76% | Activity [15]: 86.34% | Activity [16]: 114.78%
